Assays:
Type in all cases: functional
[1] = tested on: Staphylococcus epidermidis; assay: Antibacterial activity against methicillin-resistant Staphylococcus epidermidis 14-22 after 18 to 24 hrs by two-fold serial dilution method
Procedure, shortened: (§1)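 Agar media, standard twofold serial dilution. MIC is the lowest concentration giving complete inhibition of bacterial growth after incubation at 35 °C for 18–24 h. Ciprofloxacin and levofloxacin were run as comparators.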

Staphylococcus aureus [2] = assay: Antibacterial activity against methicillin-sensitive Staphylococcus aureus 14-3 after 18 to 24 hrs by two-fold serial dilution method
Procedure, shortened: (§2)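 Twofold serial dilution in agar media against Gram-positive and Gram-negative strains. Plates incubated at 35 °C for 18–24 h. MIC read as the lowest compound concentration giving complete inhibition of bacterial growth.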

[3] = tested on: Staphylococcus epidermidis; assay: Antibacterial activity against methicillin-resistant Staphylococcus epidermidis 14-21 after 18 to 24 hrs by two-fold serial dilution method; procedure, shortened: as §1
Staphylococcus aureus [4] = assay: Antibacterial activity against methicillin-sensitive Staphylococcus aureus 14-4 after 18 to 24 hrs by two-fold serial dilution method; procedure, shortened: as §2
Enterococcus faecium [5] = assay: Potency index, ratio of levofloxacin MIC to compound MIC for Enterococcus faecium 14-6
Klebsiella pneumoniae [6] = assay: Antibacterial activity against Klebsiella pneumoniae 14-1 after 18 to 24 hrs by two-fold serial dilution method; procedure, shortened: as §2
Enterococcus faecium [7] = assay: Antibacterial activity against Enterococcus faecium 14-6 after 18 to 24 hrs by two-fold serial dilution method; procedure, shortened: as §2
Pseudomonas aeruginosa [8] = assay: Antibacterial activity against Pseudomonas aeruginosa 14-9 after 18 to 24 hrs by two-fold serial dilution method; procedure, shortened: as §2
Staphylococcus aureus [9] = assay: Potency index, ratio of ciprofloxacin MIC to compound MIC for methicillin-resistant Staphylococcus aureus 14-5
Staphylococcus aureus [10] = assay: Antibacterial activity against methicillin-sensitive Staphylococcus aureus 14-1 after 18 to 24 hrs by two-fold serial dilution method; procedure, shortened: as §2
Enterococcus faecium [11] = assay: Potency index, ratio of ciprofloxacin MIC to compound MIC for Enterococcus faecium 14-5
[12] = tested on: Staphylococcus epidermidis; assay: Potency index, ratio of ciprofloxacin MIC to compound MIC for methicillin-resistant Staphylococcus epidermidis 14-21
Escherichia coli [13] = assay: Antibacterial activity against Escherichia coli ATCC 25922 after 18 to 24 hrs by two-fold serial dilution method; procedure, shortened: as §2
Enterococcus faecium [14] = assay: Antibacterial activity against Enterococcus faecium 14-5 after 18 to 24 hrs by two-fold serial dilution method; procedure, shortened: as §2
[15] = tested on: Staphylococcus epidermidis; assay: Antibacterial activity against methicillin-resistant Staphylococcus epidermidis 14-39 after 18 to 24 hrs by two-fold serial dilution method; procedure, shortened: as §1
[16] = tested on: Staphylococcus epidermidis; assay: Potency index, ratio of levofloxacin MIC to compound MIC for methicillin-resistant Staphylococcus epidermidis 14-37
[17] = tested on: Staphylococcus epidermidis; assay: Potency index, ratio of levofloxacin MIC to compound MIC for methicillin-resistant Staphylococcus epidermidis 14-21
[18] = tested on: Staphylococcus epidermidis; assay: Antibacterial activity against methicillin-resistant Staphylococcus epidermidis 14-37 after 18 to 24 hrs by two-fold serial dilution method; procedure, shortened: as §1
Enterococcus faecalis [19] = assay: Potency index, ratio of levofloxacin MIC to compound MIC for Enterococcus faecalis 14-1
Staphylococcus aureus [20] = assay: Antibacterial activity against methicillin-resistant Staphylococcus aureus 14-4 after 18 to 24 hrs by two-fold serial dilution method; procedure, shortened: as §1
[21] = tested on: Staphylococcus epidermidis; assay: Potency index, ratio of ciprofloxacin MIC to compound MIC for methicillin-resistant Staphylococcus epidermidis 14-37
Enterococcus faecium [22] = assay: Potency index, ratio of levofloxacin MIC to compound MIC for Enterococcus faecium 14-2
[23] = tested on: Staphylococcus epidermidis; assay: Potency index, ratio of levofloxacin MIC to compound MIC for methicillin-resistant Staphylococcus epidermidis 14-39
Streptococcus pneumoniae = assay: Antibacterial activity against methicillin-resistant Streptococcus pneumoniae ATCC 19615 after 18 to 24 hrs by two-fold serial dilution method; procedure, shortened: as §1
Escherichia coli [24] = assay: Antibacterial activity against Escherichia coli 14-1 after 18 to 24 hrs by two-fold serial dilution method; procedure, shortened: as §2
[25] = tested on: Mycobacterium tuberculosis; assay: Antimycobacterial activity against Mycobacterium tuberculosis H37Rv ATCC 27294 incubated for 7 days by microplate Alamar Blue assay; conditions: H37Rv ATCC 27294, 168 h
Procedure, shortened: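 Fluorescence read-out. MIC is the lowest concentration that reduces fluorescence by at least 90% relative to the mean of replicate bacterium-only controls. Isoniazid and rifampicin were included as reference drugs.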

Enterococcus faecium [26] = assay: Potency index, ratio of ciprofloxacin MIC to compound MIC for Enterococcus faecium 14-6
Enterococcus faecalis [27] = assay: Potency index, ratio of levofloxacin MIC to compound MIC for Enterococcus faecalis 14-2
Enterococcus faecalis [28] = assay: Potency index, ratio of ciprofloxacin MIC to compound MIC for Enterococcus faecalis 14-1
[29] = tested on: Staphylococcus epidermidis; assay: Potency index, ratio of ciprofloxacin MIC to compound MIC for methicillin-resistant Staphylococcus epidermidis 14-22
Klebsiella pneumoniae [30] = assay: Antibacterial activity against Klebsiella pneumoniae 14-4 after 18 to 24 hrs by two-fold serial dilution method; procedure, shortened: as §2
Staphylococcus aureus [31] = assay: Antibacterial activity against methicillin-resistant Staphylococcus aureus 14-5 after 18 to 24 hrs by two-fold serial dilution method; procedure, shortened: as §1
Enterococcus faecalis [32] = assay: Antibacterial activity against Enterococcus faecalis 14-2 after 18 to 24 hrs by two-fold serial dilution method; procedure, shortened: as §2
Klebsiella pneumoniae [33] = assay: Antibacterial activity against extended-spectrum beta-lactamase producing Klebsiella pneumoniae 14-18 after 18 to 24 hrs by two-fold serial dilution method; procedure, shortened: as §2
Enterococcus faecalis [34] = assay: Antibacterial activity against Enterococcus faecalis 14-1 after 18 to 24 hrs by two-fold serial dilution method; procedure, shortened: as §2
Klebsiella pneumoniae [35] = assay: Antibacterial activity against extended-spectrum beta-lactamase producing Klebsiella pneumoniae 14-19 after 18 to 24 hrs by two-fold serial dilution method; procedure, shortened: as §2
Staphylococcus aureus [36] = assay: Potency index, ratio of levofloxacin MIC to compound MIC for methicillin-resistant Staphylococcus aureus 14-4
Escherichia coli [37] = assay: Antibacterial activity against extended-spectrum beta-lactamase producing Escherichia coli 14-2 after 18 to 24 hrs by two-fold serial dilution method; procedure, shortened: as §2
[38] = tested on: Staphylococcus epidermidis; assay: Potency index, ratio of levofloxacin MIC to compound MIC for methicillin-resistant Staphylococcus epidermidis 14-22
Enterococcus faecium [39] = assay: Potency index, ratio of levofloxacin MIC to compound MIC for Enterococcus faecium 14-5
[40] = tested on: Staphylococcus epidermidis; assay: Antibacterial activity against methicillin-sensitive Staphylococcus epidermidis 14-2 after 18 to 24 hrs by two-fold serial dilution method; procedure, shortened: as §2
Pseudomonas aeruginosa [41] = assay: Antibacterial activity against Pseudomonas aeruginosa 14-16 after 18 to 24 hrs by two-fold serial dilution method; procedure, shortened: as §2
Enterococcus faecium [42] = assay: Potency index, ratio of ciprofloxacin MIC to compound MIC for Enterococcus faecium 14-2
Escherichia coli [43] = assay: Antibacterial activity against Escherichia coli 14-2 after 18 to 24 hrs by two-fold serial dilution method; procedure, shortened: as §2
Klebsiella pneumoniae [44] = assay: Antibacterial activity against Klebsiella pneumoniae 14-3 after 18 to 24 hrs by two-fold serial dilution method; procedure, shortened: as §2
Klebsiella pneumoniae [45] = assay: Antibacterial activity against extended-spectrum beta-lactamase producing Klebsiella pneumoniae 14-17 after 18 to 24 hrs by two-fold serial dilution method; procedure, shortened: as §2
Staphylococcus aureus [46] = assay: Potency index, ratio of levofloxacin MIC to compound MIC for methicillin-resistant Staphylococcus aureus 14-5
[47] = tested on: Staphylococcus epidermidis; assay: Potency index, ratio of ciprofloxacin MIC to compound MIC for methicillin-resistant Staphylococcus epidermidis 14-39
Pseudomonas aeruginosa [48] = assay: Antibacterial activity against Pseudomonas aeruginosa ATCC 27853 after 18 to 24 hrs by two-fold serial dilution method; procedure, shortened: as §2
Pseudomonas aeruginosa [49] = assay: Antibacterial activity against Pseudomonas aeruginosa 14-14 after 18 to 24 hrs by two-fold serial dilution method; procedure, shortened: as §2
Pseudomonas aeruginosa [50] = assay: Antibacterial activity against Pseudomonas aeruginosa 14-15 after 18 to 24 hrs by two-fold serial dilution method; procedure, shortened: as §2
Enterococcus faecalis [51] = assay: Potency index, ratio of ciprofloxacin MIC to compound MIC for Enterococcus faecalis 14-2
Staphylococcus aureus [52] = assay: Antibacterial activity against Staphylococcus aureus CMCC 26003 after 18 to 24 hrs by two-fold serial dilution method; procedure, shortened: as §2
Enterococcus faecium [53] = assay: Antibacterial activity against Enterococcus faecium 14-2 after 18 to 24 hrs by two-fold serial dilution method; procedure, shortened: as §2
Klebsiella pneumoniae [54] = assay: Antibacterial activity against Klebsiella pneumoniae 14-2 after 18 to 24 hrs by two-fold serial dilution method; procedure, shortened: as §2
Staphylococcus aureus [55] = assay: Potency index, ratio of ciprofloxacin MIC to compound MIC for methicillin-resistant Staphylococcus aureus 14-4
Escherichia coli [56] = assay: Antibacterial activity against extended-spectrum beta-lactamase producing Escherichia coli 14-1 after 18 to 24 hrs by two-fold serial dilution method; procedure, shortened: as §2

CO/N=C1/CN(c2c(F)cc3c(=O)c(C(=O)O)cn4c3c2OC[C@@H]4C)CC1(C)CNC1CC1 (stereo partly drawn)
0.5 µg/mL: MIC (Streptococcus pneumoniae) | MIC (Enterococcus faecalis [32])
< 8 ng/mL: MIC (Staphylococcus aureus [52])
16 µg/mL: MIC (Klebsiella pneumoniae [6]) | MIC (Klebsiella pneumoniae [33]) | MIC (Klebsiella pneumoniae [45]) | MIC (Pseudomonas aeruginosa [48]) | MIC (Klebsiella pneumoniae [54])
2: Ratio (Enterococcus faecium [5]) | Ratio (Staphylococcus aureus [9]) | Ratio (Enterococcus faecium [11]) | Ratio [12] | Ratio [16] | Ratio [17] | Ratio (Enterococcus faecalis [19]) | Ratio [21] | Ratio (Enterococcus faecium [22]) | Ratio [23] | Ratio (Enterococcus faecium [26]) | Ratio (Enterococcus faecalis [27]) | Ratio (Enterococcus faecalis [28]) | Ratio [29] | Ratio (Staphylococcus aureus [36]) | Ratio [38] | Ratio (Enterococcus faecium [39]) | Ratio (Enterococcus faecium [42]) | Ratio (Staphylococcus aureus [46]) | Ratio [47] | Ratio (Enterococcus faecalis [51]) | Ratio (Staphylococcus aureus [55])
64 µg/mL: MIC (Escherichia coli [24]) | MIC (Escherichia coli [43])
128 µg/mL: MIC (Klebsiella pneumoniae [44])
2 µg/mL: MIC [1] | MIC (Staphylococcus aureus [10]) | MIC (Escherichia coli [13]) | MIC [15] | MIC [18]
4 µg/mL: MIC [3] | MIC (Enterococcus faecium [14]) | MIC (Staphylococcus aureus [20]) | MIC (Staphylococcus aureus [31]) | MIC (Enterococcus faecium [53]) | MIC (Escherichia coli [56])
0.64 µg/mL: MIC90 [25]
32 µg/mL: MIC (Klebsiella pneumoniae [35]) | MIC (Pseudomonas aeruginosa [41]) | MIC (Pseudomonas aeruginosa [49]) | MIC (Pseudomonas aeruginosa [50])
8 µg/mL: MIC (Enterococcus faecium [7]) | MIC (Pseudomonas aeruginosa [8]) | MIC (Enterococcus faecalis [34]) | MIC [40]
0.015 µg/mL: MIC (Staphylococcus aureus [2]) | MIC (Staphylococcus aureus [4])
> 128 µg/mL: MIC (Klebsiella pneumoniae [30]) | MIC (Escherichia coli [37])

O=C(O)c1cn2c3c(c(N4C/C(=N/OCc5ccccc5)C(CNC5CC5)C4)c(F)cc3c1=O)OC[C@@H]2CF (stereo partly drawn)
0.125 µg/mL: MIC (Streptococcus pneumoniae)
< 8 ng/mL: MIC (Staphylococcus aureus [52])
8 µg/mL: MIC (Enterococcus faecium [7]) | MIC (Enterococcus faecium [14]) | MIC [40]
> 64 µg/mL: MIC (Escherichia coli [24]) | MIC (Klebsiella pneumoniae [30]) | MIC (Escherichia coli [37]) | MIC (Escherichia coli [43])
4 µg/mL: MIC (Staphylococcus aureus [31]) | MIC (Escherichia coli [56])
0.015 µg/mL: MIC (Staphylococcus aureus [2])
0.25 µg/mL: MIC (Enterococcus faecalis [32])
0.03 µg/mL: MIC (Staphylococcus aureus [4])
2 µg/mL: MIC [1] | MIC [3] | MIC [15] | MIC [18] | MIC (Staphylococcus aureus [20])
32 µg/mL: MIC (Pseudomonas aeruginosa [8]) | MIC (Klebsiella pneumoniae [33]) | MIC (Klebsiella pneumoniae [35]) | MIC (Pseudomonas aeruginosa [41]) | MIC (Pseudomonas aeruginosa [48]) | MIC (Klebsiella pneumoniae [54])
1 µg/mL: MIC (Staphylococcus aureus [10]) | MIC (Escherichia coli [13]) | MIC (Enterococcus faecalis [34]) | MIC (Enterococcus faecium [53])
64 µg/mL: MIC (Klebsiella pneumoniae [6]) | MIC (Klebsiella pneumoniae [44]) | MIC (Klebsiella pneumoniae [45]) | MIC (Pseudomonas aeruginosa [49]) | MIC (Pseudomonas aeruginosa [50])
2: Ratio (Enterococcus faecium [5]) | Ratio (Staphylococcus aureus [9]) | Ratio (Enterococcus faecium [11]) | Ratio [12] | Ratio [16] | Ratio [17] | Ratio (Enterococcus faecalis [19]) | Ratio [21] | Ratio (Enterococcus faecium [22]) | Ratio [23] | Ratio (Enterococcus faecium [26]) | Ratio (Enterococcus faecalis [27]) | Ratio (Enterococcus faecalis [28]) | Ratio [29] | Ratio (Staphylococcus aureus [36]) | Ratio [38] | Ratio (Enterococcus faecium [39]) | Ratio (Enterococcus faecium [42]) | Ratio (Staphylococcus aureus [46]) | Ratio [47] | Ratio (Enterococcus faecalis [51]) | Ratio (Staphylococcus aureus [55])

Source: ChEMBL document CHEMBL3734675, “Synthesis, antimycobacterial and antibacterial activity of fluoroquinolone derivatives containing an 3-alkoxyimino-4-(cyclopropylanimo)methylpyrrolidine moiety” (2015)
